Experimental findings from ChEMBL document CHEMBL3217642, “Mechanistic insight into inhibition of two-component system signaling” (Medchemcomm, 2013) are described below.

Experiment [1] in a line: Binding affinity to Thermotoga maritima histidine kinase HK853 by STD-NMR analysis.
Experiment [2] relates to Thermotoga maritima. In words: Inhibition of Thermotoga maritima histidine kinase HK853 autophosphorylation at 10 mM. The gist of the method:
(§1)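 Purified HK853 (600 ng) in 50 mM Tris–HCl, 0.2 M KCl, 5 mM MgCl2, pH 7.8 preincubated 30 min with varied analogue concentrations (DMSO ≤5% v/v), then labeled with BODIPY-FL-ATPγS (2 μM final), 1 h RT in dark. Quenched with SDS loading buffer (unheated), resolved by SDS-PAGE, fluorescence band intensity integrated; gels then coomassie stained.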

The test system of experiment [3] is Thermotoga maritima. In words: Induction of Thermotoga maritima histidine kinase HK853 aggregation up to 1000 uM by gel based assay. Summed up:
(§2)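 Purified HK853 (0.44 μM) in 20 mM HEPES pH 7.5, with or without 0.1% final Triton X-100, incubated with varied analogue concentrations (DMSO ≤5% v/v) 4 h RT. Read by native-PAGE with silver staining (band disappearance), and by SDS-PAGE after BS3 crosslinking (100-fold molar excess, 2 h RT, quenched with 20 mM ammonium bicarbonate) with silver staining.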

Experiment [4] deals with Thermotoga maritima. In words: Binding affinity to Thermotoga maritima histidine kinase HK853 D411A mutant by STD-NMR analysis.
In experiment [5] the test system is Thermotoga maritima. The experiment in a line: Binding affinity to Thermotoga maritima histidine kinase HK853 by STD-NMR analysis in presence of ADP.
For experiment [6], the system named is Thermotoga maritima. The experiment in a line: Induction of Thermotoga maritima histidine kinase HK853 aggregation up to 10 mM by gel based assay. The gist of the method: as §2
Experiment [7] has as its system Thermotoga maritima. In words: Inhibition of Thermotoga maritima histidine kinase HK853 autophosphorylation up to 10 mM. The gist of the method:
as §1

Experiment [8] has as its system Thermotoga maritima. In words: Displacement of BODIPY-FL-ATP-gamma-S from Thermotoga maritima histidine kinase HK853 at 1 mM to 600 uM. Summed up:
as §1

Experiment [9] in a line: Inhibition of Thermotoga maritima histidine kinase HK853 autophosphorylation. The gist of the method:
as §1

Calls of active or inactive are those of the source. No cut-off for these calls is given here.

In the case of `N=C(N)NCCc1ccc(O)cc1`, in experiment [1], the Kd – broadly, the equilibrium constant for the complex coming apart – worked out at 2410 µM. For the same compound, the inhibition result with Thermotoga maritima [2] and in the experiment with Thermotoga maritima [3] was “inactive” throughout. In addition, in the experiment with Thermotoga maritima [4], the result was inactive.

`CS(=O)(=O)c1ccc(CCNC(=N)N)cc1` registered an equilibrium dissociation constant (Kd) in experiment [1] of 580 µM. Further, the outcome with Thermotoga maritima [5] and in the experiment on Thermotoga maritima [6] was inactive. Further, the inhibition entry with Thermotoga maritima [7] was “Active”.

`CCCCCCCCCCOc1ccc(CCNC(=N)N)cc1`: in the experiment on Thermotoga maritima [8], the inhibition result is “Active”.

With `C/C(=C/CC(C)(C)/C=C/C(=O)N[C@@H](Cc1c[nH]c2ccccc12)C(=O)O)CC/C=C(\C)Br`, 44 µM corresponded to half-maximal inhibition in experiment [9] (IC50).

With `CCCCCCCOc1ccc(CCNC(=N)N)cc1`, the inhibition entry in the experiment with Thermotoga maritima [8] is “Active”.

Take `CCCN(C(=O)/C(C#N)=C(/C)O)c1nc(-c2ccc(C(C)(C)C)cc2)cs1`: inhibition in experiment [9] was half-maximal at 30 µM (IC50).
